Starred links: 1 amine or outer side, 2 acyl side, 3 side chain; linkers in the order of their positions; H or OH if unused. Non-standard residues stand in square brackets, D forms with d. Residues, ends and D or L forms follow the SMILES beside them. X1 = NCCCC(CC(=O)[*:2])N[*:1]
Experiments:
BCL1 [1] = assay: Inhibitory concentration against BCL1 cell proliferation in WST-1 assay; Range 10-20; type: functional, Mus musculus
How it was run: (§1)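 BCL1 cells, 2000 per well, grown in DMEM with 10% FBS at 37 °C and 5% CO2. Exposed to conjugate for 3 days, then viable cells read by WST-1 absorbance at 450 nm. Value is the concentration at which absorbance fell below 50% of untreated control; triplicates.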

CD40 mRNA [2] = assay: […] CD40 expression in BCL1 cells treated with 10 uM peptide nucleic acid (PNA)conjugate; n=3; type: functional, cell-based; conditions: Mus musculus
How it was run: (§2)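 Mouse BCL1 cells in DMEM with 10% FBS, given conjugate at 1, 3 or 10 μM by free uptake (no transfection agent) for 3 days. Cells trypsinised and stained 1 h with FITC anti-CD40 (HM40-3) or isotype control, then surface CD40 read by flow cytometry. Results are % untreated control, mean ± SD, n = 3.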

CD40 mRNA [3] = assay: […] CD40 expression in BCL1 cells treated with 3 uM peptide nucleic acid (PNA)conjugate; n=3; type: functional, cell-based; conditions: Mus musculus; how it was run: as §2
CD40 mRNA [4] = assay: […] CD40 expression in BCL1 cells treated with 1 uM peptide nucleic acid (PNA)conjugate; n=3; type: functional, cell-based; conditions: Mus musculus; how it was run: as §2
[5] = Half-life of the conjugate when treated with 10% foetal bovine serum for enzymatic stability; type: ADME, Bos taurus; conditions: cattle
How it was run: (§3)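 Conjugates at 20 μM in 10% FBS RPMI 1640 medium or 25% mouse serum (Hepes-stabilised, diluted in PBS, pH 7.1–7.4), incubated at 37 °C. Sampled to 168 h (FBS) or 48 h (serum); proteins precipitated with 10% DCA, PNA 6mer internal standard added. Analysed by C3 RP-HPLC at 60 °C; t1/2 from normalised full-length peak area versus time.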

[6] = Half-life of the conjugate when treated with 25% murine serum for enzymatic stability; No degradation observed within the period of time indicated; type: ADME; conditions: mouse; how it was run: as §3
[7] = Average tissue concentration of conjugate at a dose of 3 mg/Kg in BALB/c mice MLN when given s.c. measured after 24 h; n=3; type: ADME; conditions: mouse, in vivo, sc
[8] = Average tissue concentration of conjugate at a dose of 3 mg/Kg in BALB/c mice MLN when given i.v. measured after 24 h; n=3; type: ADME; conditions: mouse, in vivo, iv
[9] = Average tissue concentration of conjugate at a dose of 3 mg/Kg in BALB/c mice kidney when given s.c. measured after 24 h; n=3; type: ADME; conditions: mouse, in vivo, sc
[10] = Average tissue concentration of conjugate at a dose of 3 mg/Kg in BALB/c mice skin when given i.v. measured after 24 h; n=3; type: ADME; conditions: mouse, in vivo, iv
[11] = Average tissue concentration of conjugate at a dose of 3 mg/Kg in BALB/c mice heart when given i.v. measured after 24 h; n=3; type: ADME, tissue-based; conditions: mouse, in vivo, iv
[12] = Average tissue concentration of conjugate at a dose of 3 mg/Kg in BALB/c mice liver when given s.c. measured after 24 h; n=3; type: ADME, tissue-based; conditions: mouse, in vivo, sc
[13] = Average tissue concentration of conjugate at a dose of 3 mg/Kg in BALB/c mice small intestine when given s.c. measured after 24 h; n=3; type: ADME, tissue-based; conditions: mouse, in vivo, sc
[14] = Average tissue concentration of conjugate at a dose of 3 mg/Kg in BALB/c mice spleen when given s.c. measured after 24 h; n=3; type: ADME, tissue-based; conditions: mouse, in vivo, sc
[15] = Average tissue concentration of conjugate at a dose of 3 mg/Kg in BALB/c mice skeletal muscle when given s.c. measured after 24 h; n=3; type: ADME, tissue-based; conditions: mouse, in vivo, sc
[16] = Average tissue concentration of conjugate at a dose of 3 mg/Kg in BALB/c mice heart when given s.c. measured after 24 h; n=3; type: ADME, tissue-based; conditions: mouse, in vivo, sc
BCL1 [17] = assay: Inhibitory concentration against BCL1 cell proliferation in WST-1 assay; type: functional, Mus musculus; how it was run: as §1
[18] = Average tissue concentration of conjugate at a dose of 3 mg/Kg in BALB/c mice skeletal muscle when given i.v. measured after 24 h; n=3; type: ADME, tissue-based; conditions: mouse, in vivo, iv
[19] = Average tissue concentration of conjugate at a dose of 3 mg/Kg in BALB/c mice injection site when given s.c. measured after 24 h; n=3; type: ADME; conditions: mouse, in vivo, sc
[20] = Average tissue concentration of conjugate at a dose of 3 mg/Kg in BALB/c mice spleen when given i.v. measured after 24 h; n=3; type: ADME, tissue-based; conditions: mouse, in vivo, iv
[21] = Half-life of the conjugate when treated with 10% foetal bovine serum for enzymatic stability; No degradation observed within the period of time indicated; type: ADME, Bos taurus; conditions: cattle; how it was run: as §3
[22] = Average tissue concentration of conjugate at a dose of 3 mg/Kg in BALB/c mice skin when given s.c. measured after 24 h; n=3; type: ADME; conditions: mouse, in vivo, sc
[23] = Average tissue concentration of conjugate at a dose of 3 mg/Kg in BALB/c mice pancreas when given i.v. measured after 24 h; n=3; type: ADME; conditions: mouse, in vivo, iv
[24] = Average tissue concentration of conjugate at a dose of 3 mg/Kg in BALB/c mice large intestine when given i.v. measured after 24 h; n=3; type: ADME, tissue-based; conditions: mouse, in vivo, iv
[25] = Average tissue concentration of conjugate at a dose of 3 mg/Kg in BALB/c mice liver when given i.v. measured after 24 h; n=3; type: ADME, tissue-based; conditions: mouse, in vivo, iv
[26] = Average tissue concentration of conjugate at a dose of 3 mg/Kg in BALB/c mice kidney when given i.v. measured after 24 h; n=3; type: ADME; conditions: mouse, in vivo, iv
[27] = Average tissue concentration of conjugate at a dose of 3 mg/Kg in BALB/c mice pancreas when given s.c. measured after 24 h; n=3; type: ADME; conditions: mouse, in vivo, sc
[28] = Half-life of the conjugate when treated with 25% murine serum for enzymatic stability; type: ADME; conditions: mouse; how it was run: as §3
[29] = Average tissue concentration of conjugate at a dose of 3 mg/Kg in BALB/c mice lungs when given i.v. measured after 24 h; n=3; type: ADME; conditions: mouse, in vivo, iv
[30] = Average tissue concentration of conjugate at a dose of 3 mg/Kg in BALB/c mice testes when given i.v. measured after 24 h; n=3; type: ADME, tissue-based, Testis; conditions: mouse, in vivo, iv
[31] = Average tissue concentration of conjugate at a dose of 3 mg/Kg in BALB/c mice small intestine when given i.v. measured after 24 h; n=3; type: ADME, tissue-based; conditions: mouse, in vivo, iv
[32] = Average tissue concentration of conjugate at a dose of 3 mg/Kg in BALB/c mice lungs when given s.c. measured after 24 h; n=3; type: ADME; conditions: mouse, in vivo, sc
[33] = Average tissue concentration of conjugate at a dose of 3 mg/Kg in BALB/c mice testes when given s.c. measured after 24 h; n=3; type: ADME, tissue-based, Testis; conditions: mouse, in vivo, sc
[34] = Average tissue concentration of conjugate at a dose of 3 mg/Kg in BALB/c mice large intestine when given s.c. measured after 24 h; n=3; type: ADME, tissue-based; conditions: mouse, in vivo, sc
BCL1 [35] = assay: Inhibitory concentration against BCL1 cell proliferation in WST-1 assay; Range 5-10; type: functional, Mus musculus; how it was run: as §1
[36] = Half-life of the conjugate when treated with 25% murine serum for enzymatic stability; Range 2-3 h; type: ADME; conditions: mouse; how it was run: as §3
[37] = Half-life of the conjugate when treated with 25% murine serum for enzymatic stability; No data available; type: ADME; conditions: mouse; how it was run: as §3

Molecule `NCCCC[C@@H](C=O)NC(=O)[C@@H](CCCCN)NC(=O)[C@@H](CCCCN)NC(=O)[C@@H](CCCCN)NC(=O)[C@@H](CCCCN)NC(=O)[C@@H](CCCCN)NC(=O)[C@@H](CCCCN)NC(=O)[C@@H](CCCCN)NC(=O)[C@H](N)CCCCN` has an IC50 (BCL1 [1]) of 20 µM, a UTC (CD40 mRNA [2]) of 54% and a UTC (CD40 mRNA [3]) of 81%. It also gave a UTC (CD40 mRNA [4]) of 97%, a half-life [5] of over 168 h and a half-life [6] of over 48 h.
In the case of `NCCCC[C@@H](C=O)NC(=O)[C@H](CCCCN)NC(=O)[C@H](CCCCN)NC(=O)[C@H](CCCCN)NC(=O)[C@H](CCCCN)NC(=O)[C@H](CCCCN)NC(=O)[C@H](CCCCN)NC(=O)[C@H](CCCCN)NC(=O)[C@@H](N)CCCCN`, the Biodistribution [7] is reported as 0.76 ug equiv/g, the Biodistribution [8] is reported as 1.94 ug equiv/g and the UTC (CD40 mRNA [2]) is reported as 39% [middle of 7 runs]. For the same molecule, the Biodistribution [9] was 11.55 ug equiv/g, the Biodistribution [10] was 1.25 ug equiv/g and the Biodistribution [11] was 0.18 ug equiv/g. For the same molecule, the Biodistribution [12] was 5.44 ug equiv/g, the Biodistribution [13] was 0.26 ug equiv/g and the Biodistribution [14] was 1.51 ug equiv/g. For the same molecule, the Biodistribution [15] was 0.2 ug equiv/g, the Biodistribution [16] was 0.07 ug equiv/g and the “IC50 for cell proliferation” value (BCL1 [17]) was 20 µM. For the same molecule, the UTC (CD40 mRNA [4]) was 88% [middle of 7 runs], the Biodistribution [18] was 0.29 ug equiv/g and the Biodistribution [19] was 20 ug equiv/g. It also gave a Biodistribution [20] of 3.68 ug equiv/g, a half-life [21] of over 168 h and a Biodistribution [22] of 0.75 ug equiv/g. It also gave a Biodistribution [23] of 0.6 ug equiv/g, a Biodistribution [24] of 2.07 ug equiv/g and a Biodistribution [25] of 11.47 ug equiv/g. The Biodistribution [26] was 12.74 ug equiv/g, the Biodistribution [27] was 0.2 ug equiv/g and the half-life [28] was 6.7 h. It also gave a Biodistribution [29] of 0.22 ug equiv/g, a Biodistribution [30] of 0.38 ug equiv/g and a Biodistribution [31] of 1.31 ug equiv/g. The Biodistribution [32] was 0.1 ug equiv/g, the Biodistribution [33] was 0.23 ug equiv/g and the Biodistribution [34] was 0.31 ug equiv/g.
`NCCCC[C@@H](C=O)NC(=O)CC(CCCN)NC(=O)CC(CCCN)NC(=O)CC(CCCN)NC(=O)CC(CCCN)NC(=O)CC(CCCN)NC(=O)CC(CCCN)NC(=O)CC(CCCN)NC(=O)CC(N)CCCN` (some centres undefined) gave a UTC (CD40 mRNA [2]) of 66%, a UTC (CD40 mRNA [3]) of 81% and a UTC (CD40 mRNA [4]) of 94%. The half-life [5] was over 168 h, the half-life [28] was over 48 h and the Cell viability (BCL1 [35]) was 10 µM.
Work on `NCCCC[C@@H](C=O)NC(=O)[C@H](CCCCN)NC(=O)[C@H](CCCCN)NC(=O)[C@H](CCCN=C(N)N)NC(=O)[C@H](CCCCN)NC(=O)[C@H](CCCCN)NC(=O)[C@H](CCCN=C(N)N)NC(=O)[C@H](CCCCN)NC(=O)[C@@H](N)CCCCN` (H-KKRKKRKKK-aldehyde) yielded an IC50 (BCL1 [1]) of 20 µM, a UTC (CD40 mRNA [2]) of 43% and a UTC (CD40 mRNA [3]) of 76%. For the same molecule, the half-life [36] was 3 h, the UTC (CD40 mRNA [4]) was 90% and the half-life [5] was 90 h.
With `NCCCC[C@@H](C=O)NC(=O)[C@H](CCCCN)NC(=O)[C@H](CCCCN)NC(=O)CC(CCCN)NC(=O)[C@H](CCCCN)NC(=O)[C@H](CCCCN)NC(=O)CC(CCCN)NC(=O)[C@H](CCCCN)NC(=O)[C@@H](N)CCCCN` (some centres undefined) (H-KK[X1]KK[X1]KKK-aldehyde) the UTC (CD40 mRNA [2]) was 61%, the T1/2 [37] was “No data available” and the UTC (CD40 mRNA [3]) was 82%. It also gave a UTC (CD40 mRNA [4]) of 98%, a half-life [5] of over 168 h and a Cell viability (BCL1 [35]) of 10 µM.
